The record followed here is ChEMBL document CHEMBL1158565, “Antagonism of 4-substituted 1,4-dihydropyridine-3,5-dicarboxylates toward voltage-dependent L-type Ca2+ channels Ca V 1.3 and Ca V 1.2” (Bioorg Med Chem, 2010).

The nature of test [1]: Selectivity ratio of antagonist activity at rat Cav1.3 to antagonist activity at rabbit Cav1.2 at 100 nM. Format: functional. The gist of the method: (§1)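 Percent inhibition of Cav1.3 current was divided by that of Cav1.2 at the same concentration. Currents were from whole-cell patch clamp in transiently transfected tsA201 cells: Ba2+ bath, pH 7.4, steps from -60 mV, about 22 °C.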

Test [2] concerns the target Voltage-dependent L-type calcium channel subunit alpha-1D (Rattus norvegicus) (UniProt P27732). The test can be described thus: Antagonist activity at rat Cav1.3 expressed in HEK293 cells assessed as inhibition of voltage pulse-induced calcium current at 100 nM by whole-cell patch-clamp recording.
The target of test [3] is T1, Voltage-dependent L-type calcium channel subunit alpha-1C (Oryctolagus cuniculus, UniProt P15381). Description: Antagonist activity at rabbit Cav1.2 expressed in tsA201 cells assessed as inhibition of voltage pulse-induced calcium current at 100 nM by whole-cell patch-clamp recording.
T1 sequence (P15381 whole entry): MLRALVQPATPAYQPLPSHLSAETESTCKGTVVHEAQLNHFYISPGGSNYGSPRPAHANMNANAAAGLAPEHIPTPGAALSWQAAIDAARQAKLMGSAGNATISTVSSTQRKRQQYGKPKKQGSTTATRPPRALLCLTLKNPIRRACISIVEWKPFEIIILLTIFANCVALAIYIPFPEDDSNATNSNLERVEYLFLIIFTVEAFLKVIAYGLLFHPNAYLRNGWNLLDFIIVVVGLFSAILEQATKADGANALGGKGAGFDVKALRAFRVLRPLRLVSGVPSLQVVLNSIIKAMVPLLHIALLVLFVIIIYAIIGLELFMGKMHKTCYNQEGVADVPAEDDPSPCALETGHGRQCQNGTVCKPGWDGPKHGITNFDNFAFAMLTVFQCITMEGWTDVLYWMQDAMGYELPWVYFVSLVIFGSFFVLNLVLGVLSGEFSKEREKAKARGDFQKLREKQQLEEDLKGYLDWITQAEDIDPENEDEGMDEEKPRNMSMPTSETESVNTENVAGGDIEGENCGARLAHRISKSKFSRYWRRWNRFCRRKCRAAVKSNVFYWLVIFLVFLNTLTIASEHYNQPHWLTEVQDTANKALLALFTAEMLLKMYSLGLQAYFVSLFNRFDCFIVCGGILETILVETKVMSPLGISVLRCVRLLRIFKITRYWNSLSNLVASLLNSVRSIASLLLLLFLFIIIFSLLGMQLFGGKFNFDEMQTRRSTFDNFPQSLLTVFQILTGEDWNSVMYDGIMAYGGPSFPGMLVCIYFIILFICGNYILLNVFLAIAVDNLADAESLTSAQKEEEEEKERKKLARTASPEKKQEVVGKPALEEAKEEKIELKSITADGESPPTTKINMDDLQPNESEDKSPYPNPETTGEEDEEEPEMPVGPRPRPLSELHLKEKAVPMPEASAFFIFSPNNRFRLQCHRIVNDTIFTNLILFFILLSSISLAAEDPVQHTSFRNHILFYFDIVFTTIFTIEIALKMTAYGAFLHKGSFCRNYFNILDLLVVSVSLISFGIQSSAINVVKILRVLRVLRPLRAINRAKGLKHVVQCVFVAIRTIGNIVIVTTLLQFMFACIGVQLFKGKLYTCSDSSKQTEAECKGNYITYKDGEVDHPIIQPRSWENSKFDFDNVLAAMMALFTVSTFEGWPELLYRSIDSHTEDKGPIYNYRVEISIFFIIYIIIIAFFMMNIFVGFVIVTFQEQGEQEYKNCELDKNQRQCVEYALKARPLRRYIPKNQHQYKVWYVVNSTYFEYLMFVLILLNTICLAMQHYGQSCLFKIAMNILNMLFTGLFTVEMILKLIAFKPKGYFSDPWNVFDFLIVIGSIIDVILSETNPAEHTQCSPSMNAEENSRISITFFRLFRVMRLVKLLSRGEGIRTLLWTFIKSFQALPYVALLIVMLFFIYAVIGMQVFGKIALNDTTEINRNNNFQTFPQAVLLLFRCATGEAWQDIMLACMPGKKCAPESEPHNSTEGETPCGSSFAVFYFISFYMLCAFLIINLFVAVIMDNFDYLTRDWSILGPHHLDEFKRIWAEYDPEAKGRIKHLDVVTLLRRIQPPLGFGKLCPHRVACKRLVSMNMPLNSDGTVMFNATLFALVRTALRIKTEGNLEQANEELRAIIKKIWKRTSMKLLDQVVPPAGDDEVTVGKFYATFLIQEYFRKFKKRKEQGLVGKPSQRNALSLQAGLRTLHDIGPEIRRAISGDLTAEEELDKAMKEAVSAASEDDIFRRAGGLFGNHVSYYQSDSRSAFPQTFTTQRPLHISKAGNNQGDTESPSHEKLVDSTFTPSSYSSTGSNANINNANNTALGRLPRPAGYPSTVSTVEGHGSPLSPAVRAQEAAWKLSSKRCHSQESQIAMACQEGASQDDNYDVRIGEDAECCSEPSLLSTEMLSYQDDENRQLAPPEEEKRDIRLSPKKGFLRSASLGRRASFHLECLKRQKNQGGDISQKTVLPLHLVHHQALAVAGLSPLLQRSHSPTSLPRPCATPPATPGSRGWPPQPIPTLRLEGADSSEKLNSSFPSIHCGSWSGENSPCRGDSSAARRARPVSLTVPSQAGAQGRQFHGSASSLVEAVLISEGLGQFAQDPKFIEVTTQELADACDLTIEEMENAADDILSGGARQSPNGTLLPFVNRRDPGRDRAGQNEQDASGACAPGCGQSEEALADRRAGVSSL
Test [4] has as its target Voltage-dependent L-type calcium channel subunit alpha-1D (Rattus norvegicus) (UniProt P27732). Description: Antagonist activity at rat Cav1.3 expressed in HEK293 cells assessed as inhibition of voltage pulse-induced calcium current at 10 nM by FLIPR calcium 4 assay. Format: functional, cell-based. The note with it: in the assay text read “by whole-cell patch-clamp recording” for “by FLIPR calcium 4 assay”. The gist of the method: (§2)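 Whole-cell patch clamp on tsA201 cells transiently cotransfected with rabbit Cav1.2 α1C or rat Cav1.3 α1D, Cavβ3 and Cavα2δ-1 (1:1:1) plus GFP. GFP cells were recorded after replating at 48 h. Bath (mM): 110 NaCl, 1 MgCl2, 10 BaCl2, 10 HEPES, 10 glucose, 20 CsCl, pH 7.4. Compound was diluted from DMSO stock and perfused. Pulses ran from -60 mV to +10 or 0 mV with tetrodotoxin at about 22 °C. Read-out was percent current inhibition.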
(In patch-clamp work, channel activity is measured electrically.)

The nature of test [5]: Selectivity ratio of antagonist activity at rat Cav1.3 to antagonist activity at rabbit Cav1.2 at 10 nM. The class given is functional. The gist of the method: as §1
The target in test [6] is T1, Voltage-dependent L-type calcium channel subunit alpha-1C. The test can be described thus: Antagonist activity at rabbit Cav1.2 expressed in tsA201 cells assessed as inhibition of voltage pulse-induced calcium current at 10 nM by whole-cell patch-clamp recording.
Test [7] has the same target. Description: Antagonist activity at rabbit Cav1.2 expressed in HEK293 cells assessed as inhibition of voltage pulse-induced calcium current at 1000 nM by FLIPR calcium 4 assay. The class given is functional, cell-based.
For test [8] the target is unchanged. Description: Antagonist activity at rabbit Cav1.2 expressed in tsA201 cells assessed as inhibition of voltage pulse-induced calcium current at 1000 nM by whole-cell patch-clamp recording.
Test [9] in a line: Selectivity ratio of antagonist activity at rat Cav1.3 to antagonist activity at rabbit Cav1.2 at 200 nM. Format: functional. The gist of the method:
as §1

For test [10], the target named is Voltage-dependent L-type calcium channel subunit alpha-1D (Rattus norvegicus) (UniProt P27732). The test can be described thus: Antagonist activity at rat Cav1.3 expressed in HEK293 cells assessed as inhibition of voltage pulse-induced calcium current at 200 nM by whole-cell patch-clamp recording.
Voltage-dependent L-type calcium channel subunit alpha-1D (Rattus norvegicus), sequence (P27732 whole entry, the tested form may be a part): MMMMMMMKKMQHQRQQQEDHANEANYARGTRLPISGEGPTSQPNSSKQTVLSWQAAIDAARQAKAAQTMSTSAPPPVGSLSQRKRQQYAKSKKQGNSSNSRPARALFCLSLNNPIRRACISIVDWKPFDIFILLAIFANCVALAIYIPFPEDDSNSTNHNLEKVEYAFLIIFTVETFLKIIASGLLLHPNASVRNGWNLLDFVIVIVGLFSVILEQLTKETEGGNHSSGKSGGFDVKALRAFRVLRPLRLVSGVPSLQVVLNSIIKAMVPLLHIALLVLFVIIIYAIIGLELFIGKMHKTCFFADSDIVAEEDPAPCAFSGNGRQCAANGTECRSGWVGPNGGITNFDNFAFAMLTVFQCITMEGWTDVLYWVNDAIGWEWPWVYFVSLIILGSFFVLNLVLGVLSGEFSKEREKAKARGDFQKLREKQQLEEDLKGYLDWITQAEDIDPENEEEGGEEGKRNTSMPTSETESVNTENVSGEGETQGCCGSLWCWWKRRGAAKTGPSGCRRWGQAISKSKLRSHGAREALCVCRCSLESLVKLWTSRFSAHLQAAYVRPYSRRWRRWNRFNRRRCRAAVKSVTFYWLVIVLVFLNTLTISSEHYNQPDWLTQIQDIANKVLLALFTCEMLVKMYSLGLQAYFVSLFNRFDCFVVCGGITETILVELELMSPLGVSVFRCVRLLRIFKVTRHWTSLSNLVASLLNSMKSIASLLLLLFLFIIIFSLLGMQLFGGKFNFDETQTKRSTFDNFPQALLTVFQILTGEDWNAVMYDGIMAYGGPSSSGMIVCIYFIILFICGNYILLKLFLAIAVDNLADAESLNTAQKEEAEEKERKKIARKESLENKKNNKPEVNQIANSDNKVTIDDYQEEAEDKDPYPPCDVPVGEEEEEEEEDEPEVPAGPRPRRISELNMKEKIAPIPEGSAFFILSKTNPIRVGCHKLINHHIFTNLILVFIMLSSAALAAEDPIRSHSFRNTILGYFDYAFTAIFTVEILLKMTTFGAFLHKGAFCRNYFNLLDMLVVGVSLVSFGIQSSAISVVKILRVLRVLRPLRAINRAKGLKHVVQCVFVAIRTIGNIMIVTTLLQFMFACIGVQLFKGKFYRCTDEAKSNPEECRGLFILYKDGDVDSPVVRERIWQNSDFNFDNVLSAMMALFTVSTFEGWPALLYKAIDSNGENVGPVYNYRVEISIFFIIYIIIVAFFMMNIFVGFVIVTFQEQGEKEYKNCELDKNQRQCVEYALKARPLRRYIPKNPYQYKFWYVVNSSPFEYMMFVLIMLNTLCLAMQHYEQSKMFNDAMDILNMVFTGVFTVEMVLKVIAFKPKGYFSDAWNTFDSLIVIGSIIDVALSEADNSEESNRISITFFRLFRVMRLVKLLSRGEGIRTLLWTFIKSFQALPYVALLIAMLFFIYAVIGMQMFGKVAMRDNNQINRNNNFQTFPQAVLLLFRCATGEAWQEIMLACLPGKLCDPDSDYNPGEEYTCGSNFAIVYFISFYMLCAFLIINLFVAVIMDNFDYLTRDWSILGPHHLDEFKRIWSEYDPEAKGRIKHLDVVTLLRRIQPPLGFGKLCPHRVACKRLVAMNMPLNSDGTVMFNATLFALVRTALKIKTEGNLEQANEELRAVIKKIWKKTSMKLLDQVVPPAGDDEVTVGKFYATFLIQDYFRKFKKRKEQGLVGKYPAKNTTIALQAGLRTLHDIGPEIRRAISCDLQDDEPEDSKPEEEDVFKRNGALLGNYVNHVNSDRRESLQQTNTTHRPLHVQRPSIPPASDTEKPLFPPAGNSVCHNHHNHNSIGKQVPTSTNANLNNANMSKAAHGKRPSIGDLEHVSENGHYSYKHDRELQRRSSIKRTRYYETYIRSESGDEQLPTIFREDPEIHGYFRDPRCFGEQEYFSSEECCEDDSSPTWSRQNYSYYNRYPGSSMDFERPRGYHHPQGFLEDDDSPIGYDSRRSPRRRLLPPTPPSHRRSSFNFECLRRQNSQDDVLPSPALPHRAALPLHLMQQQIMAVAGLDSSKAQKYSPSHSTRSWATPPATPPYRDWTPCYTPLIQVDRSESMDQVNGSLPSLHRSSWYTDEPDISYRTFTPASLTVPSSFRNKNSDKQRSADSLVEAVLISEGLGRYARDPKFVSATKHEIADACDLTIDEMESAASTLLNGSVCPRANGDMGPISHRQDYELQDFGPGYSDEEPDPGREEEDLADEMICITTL
Test [11] deals with T1, Voltage-dependent L-type calcium channel subunit alpha-1C. Description: Antagonist activity at rabbit Cav1.2 expressed in tsA201 cells assessed as inhibition of voltage pulse-induced calcium current at 200 nM by whole-cell patch-clamp recording.
A short description of test [12]: Selectivity ratio of antagonist activity at rat Cav1.3 to antagonist activity at rabbit Cav1.2 at 500 nM. The class given is functional. The gist of the method:
as §1

Test [13] addresses Voltage-dependent L-type calcium channel subunit alpha-1D (Rattus norvegicus) (UniProt P27732). Description: Antagonist activity at rat Cav1.3 expressed in tsA201 cells assessed as inhibition of voltage pulse-induced calcium current at 500 nM by whole-cell patch-clamp recording.
For test [14], the target named is T1, Voltage-dependent L-type calcium channel subunit alpha-1C. Description: Antagonist activity at rabbit Cav1.2 expressed in tsA201 cells assessed as inhibition of voltage pulse-induced calcium current at 500 nM by whole-cell patch-clamp recording.
Test [15] deals with Voltage-dependent L-type calcium channel subunit alpha-1D (Rattus norvegicus) (UniProt P27732). Description: Antagonist activity at rat Cav1.3 expressed in HEK293 cells assessed as inhibition of voltage pulse-induced calcium current at 200 nM by FLIPR calcium 4 assay. Format: functional, cell-based. The note with it: in the assay text read “by whole-cell patch-clamp recording” for “by FLIPR calcium 4 assay”. The gist of the method: as §2

Test [16] is described as follows: Selectivity ratio of IC50 for Cav1.2 to IC50 for Cav1.3.
Test [17] has as its target Voltage-dependent L-type calcium channel subunit alpha-1D (Rattus norvegicus) (UniProt P27732). The test can be described thus: Antagonist activity at rat Cav1.3 expressed in HEK293 cells assessed as inhibition of voltage pulse-induced calcium current at 10 nM by whole-cell patch-clamp recording.

As to `CCOC(=O)C1=C(C)NC(C)=C(C(=O)OCC)C1c1cccc(Br)c1`, in [1], the Selectivity ratio worked out at 0.98. For the same compound, the inhibition (as a rule, how much of the control response was suppressed) in test [2] is 80%. Moreover, the inhibition at 0.1 µM in test [3] came to 82%.
On to `CCOC(=O)C1=C(C)NC(C)=C(C(=O)OC)C1c1cccc([N+](=O)[O-])c1` (stereo not drawn) [NITRENDIPINE], for which the Selectivity ratio in test [1] came out at 0.55. The inhibition in test [2] was 34%. Moreover, in test [3], the inhibition at 0.1 µM came to 62%.
Consider `CCOC(=O)C1=C(C)NC(C)=C(C(=O)OC)C1c1ccccc1[N+](=O)[O-]` (stereo not drawn), for which the inhibition in test [4] amounted to 26%. Moreover, the Selectivity ratio in test [5] came to 0.63. Moreover, the inhibition at 0.01 µM in test [6] was determined as 41%.
In the case of `CCOC(=O)C1=C(CC)NC(CC)=C(C(=O)OCC)C1c1ccc([N+](=O)[O-])cc1`, in test [7], the inhibition at 1 µM worked out at 58%.
Turning to `CCOC(=O)C1=C(C)NC(C)=C(C(=O)OCC)C1c1ccc([N+](=O)[O-])cc1`, in test [8], the inhibition at 1 µM came out at 48%.
`CCOC(=O)C1=C(C)NC(C)=C(C(=O)OCC)C1c1ccc(OCc2ccc(Br)cc2)cc1`: in test [8], the inhibition at 1 µM was 38%.
Turning to `CCOC(=O)C1=C(C)NC(C)=C(C(=O)OCC)C1c1cccc(C(F)(F)F)c1`, the Selectivity ratio in test [9] was found to be 0.99. The inhibition in [10] turned out to be 84%. Moreover, the inhibition at 0.2 µM in test [11] is 85%.
Consider `CCCC1=C(C(=O)OCC)C(c2cccc([N+](=O)[O-])c2)C(C(=O)OCC)=C(CCC)N1`, for which the Selectivity ratio in test [1] was 1.07. Besides, the inhibition in [2] was determined as 27%. For the same compound, in [3], the inhibition at 0.1 µM was 25%.
As to `CCOC(=O)C1=C(C)NC(C)=C(C(=O)OCC)C1c1ccccc1`, the Selectivity ratio in test [1] amounted to 0.85. The inhibition in [2] stood at 41%. The inhibition at 0.1 µM in [3] came out at 48%.
The corresponding values for `CC1=C(C(=O)OC(C)(C)C)C(c2cccc([N+](=O)[O-])c2)C(C(=O)OC(C)(C)C)=C(C)N1` are 0.69, 22% and 32%.
With `CCOC(=O)C1=C(C)N=C(C)/C(=C(/O)OCC)C1/C=C/c1ccccc1` (stereo not drawn), the inhibition at 1 µM in [8] is 30%.
For the compound `CCOC(=O)C1=C(C)NC(C)=C(C(=O)OCC)C1c1cccc(F)c1`, the Selectivity ratio in [1] was 0.75. In addition, the inhibition in test [2] was 48%. Moreover, in [3], the inhibition at 0.1 µM worked out at 64%.
For the compound `CC1=C(C(=O)OC(C)(C)C)C(c2ccc([N+](=O)[O-])cc2)C(C(=O)OC(C)(C)C)=C(C)N1`, the inhibition at 1 µM in test [8] was 36%.
Still for that read-out and setting: in the case of `CCOC(=O)C1=C(C)NC(C)=C(C(=O)OCC)C1C(C)c1ccccc1` (stereo not drawn) it was 28%.
As to `CCOC(=O)C1=C(C)N=C(C)/C(=C(/O)OCC)C1c1ccco1` (stereo not drawn), in test [9], the Selectivity ratio is 0.67. Also, the inhibition in test [10] was 48%. Moreover, the inhibition at 0.2 µM in test [11] was 72%.
Regarding `CCOC(=O)C1=C(C)NC(C)=C(C(=O)OC)C1c1ccc([N+](=O)[O-])cc1` (stereo not drawn), in test [8], the inhibition at 1 µM is 48%.
As for `CCOC(=O)C1=C(CC)NC(CC)=C(C(=O)OCC)C1c1cccc([N+](=O)[O-])c1`, in [1], the Selectivity ratio is 0.71. Further, the inhibition in test [2] amounted to 37%. Also, the inhibition at 0.1 µM in test [3] was 52%.
The corresponding values for `CCOC(=O)C1=C(CC)NC(C)=C(C(=O)OC)C1c1cccc([N+](=O)[O-])c1` (stereo not drawn) are 0.72, 55% and 76%.
Consider `CCOC(=O)C1=C(C)NC(C)=C(C(=O)OCC)C1c1ccc([N+](=O)[O-])o1`, for which the Selectivity ratio in [9] came to 0.95. In addition, in test [10], the inhibition came out at 41%. The inhibition at 0.2 µM in [11] was found to be 43%.
`CCOC(=O)C1=C(C)NC(C)=C(C(=O)OCC)C1c1cccc(Cl)c1`: the Selectivity ratio in [1] is 1.02. Besides, the inhibition in test [2] was 59%. Further, the inhibition at 0.1 µM in test [3] is 58%.
Turning to `CCOC(=O)C1=C(C)N=C(C)/C(=C(/O)OCC)C1c1cccc(OC)c1` (stereo not drawn), in test [9], the Selectivity ratio turned out to be 0.64. The inhibition in test [10] was determined as 44%. The inhibition at 0.2 µM in test [11] is 69%.
With `CCOC(=O)C1=C(C)NC(C)=C(C(=O)OCC)C1c1cc2cc(Br)ccc2[nH]1`, the Selectivity ratio in test [12] worked out at 1.03. Also, in test [13], the inhibition amounted to 43%. The inhibition at 0.5 µM in [14] amounted to 42%.
For `CCOC(=O)C1=C(C)NC(C)=C(C(=O)OCC)C1c1cc2cccc(C)c2nc1Cl`, the inhibition at 1 µM in [8] came out at 12%.
On to `COC(=O)C1=C(C)NC(C)=C(C(=O)OC)C1c1ccccc1[N+](=O)[O-]` [NIFEDIPINE], for which the Selectivity ratio in test [1] stood at 0.67. Also, the inhibition in [2] was 46%. Moreover, the inhibition at 0.1 µM in [3] amounted to 69%.
As to `CC1=C(C(=O)OC(C)C)C(c2cccc([N+](=O)[O-])c2)C(C(=O)OC(C)C)=C(C)N1`, the inhibition in test [15] was 66%. Moreover, in test [9], the Selectivity ratio turned out to be 0.86. In [11], the inhibition at 0.2 µM was found to be 77%.
`CCOC(=O)C1=C(C)N(C)C(C)=C(C(=O)OCC)C1c1cccc([N+](=O)[O-])c1`: in test [8], the inhibition at 1 µM stood at 35%.
`CCOC(=O)C1=C(C)NC(C)=C(C(=O)OCC)C1c1ccc(Cl)c([N+](=O)[O-])c1`: the inhibition in test [15] was found to be 66%. In addition, the Selectivity ratio in [9] worked out at 0.77. The inhibition at 0.2 µM in test [11] was determined as 86%.
The corresponding values for `CCOC(=O)C1=C(C)N=C(C)/C(=C(/O)OCC)C1c1cccs1` (stereo not drawn) are 57%, 0.87 and 65%.
As for `CCOC(=O)C1=C(C)NC(C)=C(C(=O)OCC)C1c1ccc(-c2cccs2)s1`, the inhibition at 1 µM in [8] stood at 35%.
`CCOC(=O)C1=C(C)NC(C)=C(C(=O)OCC)C1c1csc2ccccc12`: the inhibition in test [15] was 57%. For the same compound, the Selectivity ratio in test [9] came to 0.7. Further, the inhibition at 0.2 µM in test [11] worked out at 80%.
In the case of `CCOC(=O)C1=C(CC)NC(C)=C(C(=O)OC)C1c1ccc([N+](=O)[O-])cc1` (stereo not drawn), the inhibition at 1 µM in [8] came to 28%.
With `COCCOC(=O)C1=C(C)NC(C)=C(C(=O)OC(C)C)C1c1cccc([N+](=O)[O-])c1` (stereo not drawn), the Ratio IC50 in test [16] was determined as 20.
With `CCOC(=O)C1=C(C)N=C(C)/C(=C(/O)OCC)C1c1cccnc1` (stereo not drawn), the Selectivity ratio in test [9] amounted to 0.56. Moreover, in test [10], the inhibition turned out to be 14%. Moreover, the inhibition at 0.2 µM in test [11] came out at 25%.
On to `CCOC(=O)C1=C(C)NC(C)=C(C(=O)OCC)C1c1cccc([N+](=O)[O-])c1`, for which the Selectivity ratio in test [5] stood at 1.34. Besides, in [17], the inhibition is 43%. Besides, the inhibition at 0.01 µM in [6] is 32%.
